The source made the active and inactive calls. The rule behind the calls is not given here.
Columns and labels:
[1] = molecular target: T1, Pyruvate dehydrogenase kinase (Rattus norvegicus) (UniProt Q63065+A6IPZ9+Q64536+O54937); assay: In vivo percent of control lactate in 24 hr fasted rats at 100 umol/kg oral dose after 5 hours; type: functional, organism-based
In short: (§1)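 Normal Sprague–Dawley rats, n = 6/group, fasted 24 h, then dosed orally (μmol/kg); blood lactate sampled at 2, 2.5 or 5 h postdose and expressed as percent of control; significance p < 0.05.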

[2] = molecular target: T1, Pyruvate dehydrogenase kinase (Rattus norvegicus); assay: In vivo percent of control lactate in 24 hr fasted rats at 100 umol/kg oral dose after 2.5 hours; type: functional, organism-based; in short: as §1
[3] = molecular target: T1, Pyruvate dehydrogenase kinase (Rattus norvegicus); assay: In vivo percent of control lactate in 24 hr fasted rats at 100 umol/kg oral dose; type: functional, organism-based; in short: as §1
[4] = molecular target: T1, Pyruvate dehydrogenase kinase (Rattus norvegicus); assay: In vivo percent of control lactate in 24 hr fasted rats at 250 umol/kg oral dose; type: functional, organism-based; in short: as §1
[5] = molecular target: Pyruvate dehydrogenase kinase (Homo sapiens) (UniProt Q15119+Q15120+Q16654+Q15118); assay: In vitro inhibition of pyruvate dehydrogenase kinase (PDHK) in primary enzymatic assay; Inactive; type: protein assay; details: Sus scrofa
In short: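 Primary high-throughput enzymatic assay of PDH kinase inhibition using commercial porcine PDH complex; IC50 reported as μM ± standard error.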

Homo sapiens = organism: Homo sapiens; assay: Effective concentration in human fibroblasts for increased oxidation of lactate; type: functional, organism-based
In short: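 Human fibroblasts incubated with [14C]lactate; PDH complex activation read as conversion of [14C]lactate to 14CO2 (modified Ofenstein assay); EC50 (μM ± standard error).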

[6] = molecular target: T1, Pyruvate dehydrogenase kinase (Rattus norvegicus); assay: In vivo percent of control lactate in 24 hr fasted rats at 30 uM/kg oral dose; type: functional, organism-based; details: 30 umol/kg; in short: as §1
[7] = molecular target: T1, Pyruvate dehydrogenase kinase (Rattus norvegicus); assay: In vivo percent of control lactate in 24 hr fasted rats at 300 umol/kg oral dose after 5 hours; type: functional, organism-based; in short: as §1
[8] = molecular target: T1, Pyruvate dehydrogenase kinase (Rattus norvegicus); assay: In vivo percent of control lactate in 24 hr fasted rats at 300 umol/kg oral dose after 2.5 hours; type: functional, organism-based; in short: as §1
[9] = molecular target: T1, Pyruvate dehydrogenase kinase (Rattus norvegicus); assay: In vivo percent of control lactate in 24 hr fasted rats at 30 uM/kg oral dose after 2.5 hours; type: functional, organism-based; in short: as §1
[10] = molecular target: T1, Pyruvate dehydrogenase kinase (Rattus norvegicus); assay: In vivo percent of control lactate in 24 hr fasted rats at 30 uM/kg oral dose after 5 hours; type: functional, organism-based; in short: as §1
[11] = molecular target: T1, Pyruvate dehydrogenase kinase (Rattus norvegicus); assay: In vivo percent of control lactate in 24 hr fasted rats at 10 uM/kg oral dose after 2.5 hours; type: functional, organism-based; in short: as §1
[12] = Area Under Curve after oral dosing of 100 uM/Kg; type: ADME
In short: (§2)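 Plasma levels of parent drug profiled in rats after a single oral dose; t1/2, AUC (0–8 h), Tmax and Cmax derived from the plasma concentration–time profile.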

[13] = Tmax after oral dosing of 100 uM/Kg; type: ADME, organism-based; details: in vivo; in short: as §2
[14] = Half-life after oral administration (100 uM/Kg); type: ADME, organism-based; details: in vivo; in short: as §2
[15] = Cmax after oral dosing of 100 umol/Kg; type: ADME, organism-based; parameters: dose 100 umol/Kg, route oral; details: in vivo; in short: as §2

In the case of `CCOCCCNS(=O)(=O)c1ccc(NC(=O)[C@@](C)(O)C(F)(F)F)c(Cl)c1`, the Control [1] is reported as 70% and the Control [2] is reported as 72%.

In the case of `C[C@@](O)(C(=O)Nc1ccc(C(=O)N[C@@H](Cc2ccccc2)C(=O)[O-])cc1Cl)C(F)(F)F.[Na+]`, the Control [3] is reported as 115%.

`C[C@@](O)(C(=O)Nc1ccc(S(C)(=O)=O)cc1Cl)C(F)(F)F` showed a Control [4] of 65%.

For `CC(O)(C(=O)Nc1cc(C(=O)N2CCCCC2)ccc1Cl)C(F)(F)F` (stereo unspecified), the NA [5] was “inactive”.

`CC(O)(C(=O)Nc1cccc(C(=O)c2ccccc2)c1)C(F)(F)F` (stereo unspecified) gave an EC50 (Homo sapiens) of 10 µM.

Work on `C[C@@](O)(C(=O)Nc1ccc(C(=O)N[C@@H](CCc2ccccc2)C(=O)O)cc1Cl)C(F)(F)F` yielded a Control [6] of 97%.

In the case of `CC(O)(C(=O)Nc1cc(C(=O)c2ccccc2)ccc1Cl)C(F)(F)F` (stereo unspecified), the NA [5] is reported as “inactive”.

In the case of `COc1ccc(NC(=O)C(C)(O)C(F)(F)F)cc1` (stereo unspecified), the EC50 (Homo sapiens) is reported as 43.1 µM.

`C=CCNS(=O)(=O)c1ccc(NC(=O)[C@@](C)(O)C(F)(F)F)c(Cl)c1` showed a Control [1] of 62% and a Control [2] of 76%.

With `CC(O)(C(=O)Nc1cc(C(=O)O)ccc1Cl)C(F)(F)F` (stereo unspecified) the NA [5] was “inactive”.

Molecule `CC(C)CNS(=O)(=O)c1ccc(NC(=O)C(C)(C)O)c(Cl)c1` has a Control [1] of 95%, a Control [2] of 101% and a Control [7] of 76%. The Control [8] was 69%.

For `C[C@@](O)(C(=O)Nc1ccc(C(=O)O)cc1Cl)C(F)(F)F`, the EC50 (Homo sapiens) was 1.4 µM.

`C[C@@](O)(C(=O)Nc1ccc(S(=O)(=O)NCCCN2CCCC2=O)cc1Cl)C(F)(F)F` showed a Control [1] of 52%, a Control [2] of 51% and a Control [9] of 87%. The Control [10] was 66%.

For `CC(O)(C(=O)Nc1ccccc1-c1ccccc1)C(F)(F)F` (stereo unspecified), the NA [5] was “inactive”.

Work on `C[C@@](O)(C(=O)Nc1ccc(S(=O)(=O)NCc2ccccn2)cc1Cl)C(F)(F)F` yielded a Control [1] of 84% and a Control [2] of 64%.

`C[C@@](O)(C(=O)Nc1ccc(S(=O)(=O)NCCN2CCOCC2)cc1Cl)C(F)(F)F` gave a Control [1] of 84% and a Control [2] of 71%.

With `C[C@@](O)(C(=O)Nc1ccc(S(=O)(=O)N2CCC(N)C2)cc1Cl)C(F)(F)F` (stereo partly specified) the Control [1] was 70% and the Control [2] was 82%.

With `CC(O)(C(=O)Nc1ccc(C(=O)N2CCCCC2)cc1Cl)C(F)(F)F` (stereo unspecified) the EC50 (Homo sapiens) was 0.71 µM.

Work on `CC(O)(C(=O)Nc1cccc(C(=O)c2ccccc2)c1Cl)C(F)(F)F` (stereo unspecified) yielded an EC50 (Homo sapiens) of 11 µM.

`C[C@@](O)(C(=O)Nc1ccc(C(=O)N2CCN(c3ccccn3)CC2)cc1Cl)C(F)(F)F` showed a Control [3] of 63%.

With `COC(=O)c1ccc(Cl)c(NC(=O)C(C)(O)C(F)(F)F)c1` (stereo unspecified) the NA [5] was “inactive”.

Work on `CC(O)(C(=O)Nc1ccc(C(=O)c2ccccc2)cc1Cl)C(F)(F)F` (stereo unspecified) yielded an EC50 (Homo sapiens) of 30 µM.

For `CC(C)[C@@H](C(=O)[O-])N(C)C(=O)c1ccc(NC(=O)[C@@](C)(O)C(F)(F)F)c(Cl)c1.[Na+]`, the Control [6] was 87%.

In the case of `C[C@@](O)(C(=O)Nc1ccc(C(=O)N2CCOCC2)cc1Cl)C(F)(F)F`, the Control [3] is reported as 64%.

With `C[C@@](O)(C(=O)Nc1ccc(C(=O)NCCCCCC(=O)[O-])cc1Cl)C(F)(F)F.[Na+]` the Control [3] was 94%.

With `COC(=O)[C@H](Cc1c[nH]c2ccccc12)N(C)C(=O)c1ccc(NC(=O)[C@@](C)(O)C(F)(F)F)c(Cl)c1` the Control [6] was 102%.

Work on `CCCCCCNC(=O)c1ccc(NC(=O)C(C)(O)C(F)(F)F)c(Cl)c1` (stereo unspecified) yielded an EC50 (Homo sapiens) of 5.5 µM.

For `Cc1cccc(C)c1NC(=O)C(C)(O)C(F)(F)F` (stereo unspecified), the NA [5] was “inactive”.

With `CC(O)(C(=O)Nc1cccc(C(F)(F)F)c1)C(F)(F)F` (stereo unspecified) the NA [5] was “inactive”.

In the case of `CC(C)CNS(=O)(=O)c1ccc(NC(=O)[C@@](C)(O)C(F)(F)F)c(Cl)c1`, the Control [1] is reported as 60%, the Control [11] is reported as 100% and the Control [2] is reported as 69%. The Control [9] was 83%.

`C[C@@H](C(=O)[O-])N(C)C(=O)c1ccc(NC(=O)[C@@](C)(O)C(F)(F)F)c(Cl)c1.[Na+]` gave a Control [6] of 94%.

For `C[C@@](O)(C(=O)Nc1ccc(C(=O)NCCCO)cc1Cl)C(F)(F)F`, the Control [3] was 88%.

For `COC(=O)c1cccc(NC(=O)C(C)(O)C(F)(F)F)c1Cl` (stereo unspecified), the EC50 (Homo sapiens) was 13.8 µM.

For `CC(=O)c1ccccc1NC(=O)C(C)(O)C(F)(F)F` (stereo unspecified), the EC50 (Homo sapiens) was 14 µM.

Molecule `CC(O)(C(=O)Nc1ccccc1Cl)C(F)(F)F` (stereo unspecified) has an EC50 (Homo sapiens) of 5.4 µM.

`C[C@@](O)(C(=O)Nc1ccc(S(=O)(=O)NCCc2ccc(F)cc2)cc1Cl)C(F)(F)F` gave a Control [1] of 69% and a Control [2] of 124%.

Molecule `CC(O)(C(=O)Nc1cccc(C(=O)O)c1Cl)C(F)(F)F` (stereo unspecified) has an AUC [12] of 143 µM·h, a Tmax [13] of 0.5 h and a half-life [14] of 4.6 h. The Cmax [15] was 87.3 µM.

Work on `C[C@@](O)(C(=O)Nc1ccc(C(=O)N[C@@H](Cc2ccc(-c3ccccc3)cc2)C(=O)O)cc1Cl)C(F)(F)F` yielded a Control [6] of 101%.

`CN(CCCO)C(=O)c1ccc(NC(=O)[C@@](C)(O)C(F)(F)F)c(Cl)c1` showed a Control [6] of 114%.

Molecule `CC(O)(C(=O)Nc1ccc(C#N)cc1Cl)C(F)(F)F` (stereo unspecified) has a Control [4] of 78%.

For `CCCCCCNC(=O)c1ccc(Cl)c(NC(=O)C(C)(O)C(F)(F)F)c1` (stereo unspecified), the NA [5] was “inactive”.

Work on `C[C@@](O)(C(=O)Nc1ccc(S(=O)(=O)N2CCNCC2)cc1Cl)C(F)(F)F` yielded a Control [8] of 77%.

In the case of `COc1ccc(Cl)c(NC(=O)C(C)(O)C(F)(F)F)c1` (stereo unspecified), the NA [5] is reported as “inactive”.

Reference: ChEMBL document CHEMBL1133733, “Anilides of (R)-trifluoro-2-hydroxy-2-methylpropionic acid as inhibitors of pyruvate dehydrogenase kinase” (J Med Chem, 2000)
